# According to ChEMBL document CHEMBL1153543, “Discovery of novel protease activated receptors 1 antagonists with potent antithrombotic activity in vivo” (J Med Chem, 2009):
# Columns and labels:
# [1] = Oral bioavailability in rat; type: ADME, organism-based; conditions: in vivo
# Method in brief: (§1)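 Rat pharmacokinetic parameters were determined on the hydrochloride salt of each compound.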
# [2] = Half life in rat plasma at 1 mg/kg, iv and 5 mg/kg, po; type: ADME, organism-based
# Method in brief: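 Plasma half-life was measured in male rats dosed iv at 1 mg/kg and po at 5 mg/kg. The value is the mean over three rats.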
# [3] = test system: Rattus norvegicus; test: Increase in occlusion time of arteriovenous shunt in Crl: OFA Sprague-Dawley rat at 1.25 mg/kg, iv; type: functional
# Method in brief: (§2)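 Anesthetized rats; extracorporeal shunt from left carotid artery to right jugular vein, silk thread in the central portion as thrombogenic substrate. A thermal microprobe on the central shunt section gives time to occlusion, seen as a sharp temperature drop. Compound given iv at 1.25 mg/kg or orally at 40 mg/kg. Result expressed as % increase in occlusion time.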
# [4] = test system: CHO; test: Inhibition of SFLLR-NH2-induced calcium release in CHO cells treated prior to SFLLR-NH2 challenge […] by FLIPR assay; type: functional, cell-based; conditions: Cricetulus griseus, read-out: pA2 (converted)
# Method in brief: (§3)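 FLIPR fluorescence assay in CHO cells. Calcium release is evoked by 1 μM SFLLR-NH₂, the PAR1-selective agonist peptide. Compound effect is given as % inhibition at 10 μM or, for competitive antagonists, as a calculated pA₂.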
# [5] = target: T1, Proteinase-activated receptor 4 (Homo sapiens) (UniProt Q96RI0); test: Antagonist activity at PAR4 expressed in Cos7 cells assessed as AYPGKF-mediated SRE-luciferase activity; type: functional, cell-based; conditions: COS-7
# T1 sequence (whole entry): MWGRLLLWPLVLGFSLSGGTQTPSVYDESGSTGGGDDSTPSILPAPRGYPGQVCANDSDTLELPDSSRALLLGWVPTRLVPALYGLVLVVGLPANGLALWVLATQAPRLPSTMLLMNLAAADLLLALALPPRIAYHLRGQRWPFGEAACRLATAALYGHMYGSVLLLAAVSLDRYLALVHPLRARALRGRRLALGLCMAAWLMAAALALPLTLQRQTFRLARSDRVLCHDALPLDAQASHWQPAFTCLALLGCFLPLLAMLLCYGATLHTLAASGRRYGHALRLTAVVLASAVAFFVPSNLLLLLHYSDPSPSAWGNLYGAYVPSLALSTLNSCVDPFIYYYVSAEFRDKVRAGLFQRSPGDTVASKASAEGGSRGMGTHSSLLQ
# [6] = Selectivity for PAR1 to PAR4
# [7] = test system: Rattus norvegicus; test: Increase in occlusion time of arteriovenous shunt in Crl; OFA Sprague-Dawley rat at 40 mg/kg, po; type: functional; method in brief: as §2
# [8] = target: T2, Proteinase-activated receptor 1 (Homo sapiens) (UniProt P25116); test: Antagonist activity at PAR1 expressed in Cos7 cells assessed as SFLLR-mediated SRE-luciferase activity; type: functional, cell-based; conditions: COS-7
# T2 sequence (whole entry): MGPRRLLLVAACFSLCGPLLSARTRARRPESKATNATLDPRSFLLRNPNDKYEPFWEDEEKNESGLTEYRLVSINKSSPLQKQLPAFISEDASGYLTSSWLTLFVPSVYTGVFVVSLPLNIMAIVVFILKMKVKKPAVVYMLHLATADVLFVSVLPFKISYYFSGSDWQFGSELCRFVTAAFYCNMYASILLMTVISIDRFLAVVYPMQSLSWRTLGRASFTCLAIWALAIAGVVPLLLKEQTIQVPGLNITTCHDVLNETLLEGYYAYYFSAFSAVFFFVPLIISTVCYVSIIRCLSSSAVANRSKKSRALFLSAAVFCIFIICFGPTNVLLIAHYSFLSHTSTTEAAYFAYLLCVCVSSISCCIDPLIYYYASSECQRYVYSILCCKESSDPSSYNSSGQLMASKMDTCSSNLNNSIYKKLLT
# [9] = test system: Platelet; test: Inhibition of SFLLR-induced human platelet aggregation; type: functional
# [10] = target: Proteinase-activated receptor 2 (Homo sapiens) (UniProt P55085); test: Antagonist activity at PAR2 expressed in Cos7 cells assessed as SLIGRl-mediated SRE-luciferase activity; type: functional, cell-based; conditions: COS-7
# Chain of Proteinase-activated receptor 2 (Homo sapiens) (P55085 whole entry): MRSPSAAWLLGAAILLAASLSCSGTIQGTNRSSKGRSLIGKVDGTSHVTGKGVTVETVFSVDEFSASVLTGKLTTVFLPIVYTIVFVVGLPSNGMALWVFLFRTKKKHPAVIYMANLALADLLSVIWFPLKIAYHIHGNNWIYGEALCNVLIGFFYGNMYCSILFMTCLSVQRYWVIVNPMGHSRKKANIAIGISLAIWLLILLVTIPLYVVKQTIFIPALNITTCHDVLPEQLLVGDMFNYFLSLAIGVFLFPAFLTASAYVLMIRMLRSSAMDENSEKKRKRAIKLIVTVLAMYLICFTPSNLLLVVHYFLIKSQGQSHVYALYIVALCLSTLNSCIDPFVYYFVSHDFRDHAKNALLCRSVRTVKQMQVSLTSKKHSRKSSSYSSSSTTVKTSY
# [11] = Clearance in rat; type: ADME, organism-based; conditions: in vivo; method in brief: as §1
# [12] = test system: CHO; test: Inhibition of SFLLR-NH2-induced calcium release in CHO cells at 10 uM treated prior to SFLLR-NH2 challenge […] by FLIPR assay; type: functional; conditions: Cricetulus griseus; method in brief: as §3
# [13] = Solubility in water; type: physicochemical
# Method in brief: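 Aqueous solubility was determined on the hydrochloride salt and expressed in mg/mL.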
# [14] = Selectivity for PAR1 to PAR2
structure (smiles),measurement,setting,value
N#Cc1ccccc1/C=C/C=C/C(=O)N1CCN(c2ccccn2)CC1,bioavailability,[1],42%
same,half-life,[2],2.78 h
same,Activity,[3],58%
same,Kb,[4],324 nM
same,pKb,[5],4.93
same,Selectivity ratio,[6],5
same,Activity,[7],54%
same,pKb,[8],5.6
same,pKb,[9],5.3
same,pKb,[10],4.39
same,clearance,[11],6 mL/min/kg
same,inhibition at 10 µM,[12],98.7%
same,solubility,[13],2500 µg/mL
same,Selectivity ratio,[14],15
O=C(/C=C/c1ccccc1[N+](=O)[O-])N1CCN(S(=O)(=O)c2ccccc2F)CC1,inhibition at 10 µM,[12],0%
O=C(/C=C/c1ccccc1[N+](=O)[O-])N1CCCN(Cc2ccc(F)cc2)CC1,inhibition at 10 µM,[12],38.2%
O=C(/C=C/c1ccccc1[N+](=O)[O-])N1CCN(C(=O)C2CCCCCC2)CC1,inhibition at 10 µM,[12],99.9%
O=C(/C=C/c1c(F)cccc1F)N1CCN(Cc2ccc(F)c(F)c2)CC1,inhibition at 10 µM,[12],73.1%
Nc1ccccc1/C=C/C(=O)N1CCN(Cc2ccc(F)cc2)CC1,inhibition at 10 µM,[12],7.4%
O=C(/C=C/C=C/c1ccccc1[N+](=O)[O-])N1CCN(Cc2ccc(F)cc2)CC1,inhibition at 10 µM,[12],59.4%
Cc1ccc(CN2CCN(C(=O)/C=C/c3c(F)cccc3F)CC2)cc1C,inhibition at 10 µM,[12],65.3%
O=C(/C=C/C=C/c1ccccc1Cl)N1CCCN(Cc2ccc(F)cc2)CC1,inhibition at 10 µM,[12],37.8%
O=C(CCc1ccccc1[N+](=O)[O-])N1CCN(Cc2ccc(F)cc2)CC1,inhibition at 10 µM,[12],45.3%
O=C(/C=C/c1cccc(Cl)c1)N1CCN(Cc2ccc(F)cc2)CC1,inhibition at 10 µM,[12],0.7%
O=C(/C=C/c1ccccc1Cl)N1CCN(Cc2ccc(F)cc2)CC1,bioavailability,[1],43%
same,half-life,[2],2.17 h
same,Activity,[3],28%
same,Kb,[4],214 nM
same,pKb,[5],4.91
same,Selectivity ratio,[6],5
same,Activity,[7],59%
same,pKb,[8],5.55
same,pKb,[9],5.52
same,pKb,[10],4.45
same,clearance,[11],40 mL/min/kg
same,inhibition at 10 µM,[12],92.8%
same,solubility,[13],1700 µg/mL
same,Selectivity ratio,[14],15
CCOc1cc2c(cc1C(=O)NC)C(=N)N(CC(=O)c1cc(C(C)(C)C)c(O)c(C(C)(C)C)c1)C2,Activity,[3],27%
same,Kb,[4],141 nM
same,Activity,[7],43%
same,pKb,[9],8.18
O=C(/C=C/c1ccccc1Cl)C1CCN(Cc2ccc(F)cc2)CC1,inhibition at 10 µM,[12],15.8%
O=C(/C=C/C=C/c1ccccc1[N+](=O)[O-])N1CCN(c2ccccc2)CC1,Activity,[3],3%
same,Kb,[4],58.9 nM
same,pKb,[9],5.65
same,inhibition at 10 µM,[12],100%
O=C(/C=C/c1c(F)cccc1F)N1CCN(C(=O)C2CCCCCC2)CC1,Activity,[3],14%
same,Kb,[4],214 nM
same,Activity,[7],0%
same,inhibition at 10 µM,[12],98.9%
O=C(/C=C/C=C/c1ccccc1[N+](=O)[O-])N1CCN(C2CCCC2)CC1,Activity,[3],44%
same,Kb,[4],69.2 nM
same,Activity,[7],7%
same,pKb,[9],5.5
same,inhibition at 10 µM,[12],91.7%
O=C(/C=C/c1ccccc1[N+](=O)[O-])N1CCN(c2cccc(Cl)c2)CC1,inhibition at 10 µM,[12],97.1%
Cc1cccc(CN2CCN(C(=O)/C=C/c3ccccc3[N+](=O)[O-])CC2)c1,inhibition at 10 µM,[12],72.4%
N#Cc1ccc(N2CCN(C(=O)/C=C/c3ccccc3[N+](=O)[O-])CC2)cc1,inhibition at 10 µM,[12],18.8%
N#Cc1ccccc1/C=C/C(=O)N1CCN(C(=O)C2CCCCCC2)CC1,Activity,[3],19%
same,Kb,[4],87.1 nM
same,pKb,[9],5.17
same,inhibition at 10 µM,[12],92.6%
O=C(/C=C/c1ccccc1[N+](=O)[O-])N1CCC(NCc2ccc(F)cc2)CC1,inhibition at 10 µM,[12],0%
O=C(/C=C/c1ccccc1Br)N1CCN(Cc2ccc(F)cc2)CC1,inhibition at 10 µM,[12],93.1%
Cc1cccc(CN2CCN(C(=O)/C=C/c3c(F)cccc3F)CC2)c1,inhibition at 10 µM,[12],86.2%
O=C(/C=C/c1ccccc1[N+](=O)[O-])N1CCN(CC2CCCCC2)CC1,Activity,[3],29%
same,Kb,[4],490 nM
same,pKb,[9],5.31
same,inhibition at 10 µM,[12],91.5%
O=C(/C=C/c1ccccc1[N+](=O)[O-])N1CCN(Cc2ccc(F)cc2)C(=O)C1,inhibition at 10 µM,[12],26.7%
O=C(/C=C/c1ccccc1[N+](=O)[O-])N1CCN(C(=O)NC2CCCCC2)CC1,inhibition at 10 µM,[12],39.2%
O=C(C#Cc1ccccc1[N+](=O)[O-])N1CCN(Cc2ccc(F)cc2)CC1,inhibition at 10 µM,[12],28.6%
O=C(/C=C/c1ccccc1[N+](=O)[O-])N1CCN(Cc2ccc(F)cc2)CC1,inhibition at 10 µM,[12],88.6%
O=C(/C=C/c1ccccc1[N+](=O)[O-])N1CCN(Cc2ccncc2)CC1,inhibition at 10 µM,[12],0%
N#Cc1ccccc1/C=C/C(=O)N1CCN(Cc2ccc(F)cc2)CC1,inhibition at 10 µM,[12],85.4%
